# Compound activity from PubChem.
# NR2E3 ag-1: activates human photoreceptor nuclear receptor NR2E3. Q9Y5X4. GST-NR2E3/biotin-RetCOR TR-FRET, 1536-well. inhibition of corepressor binding, % at 4.78 µM. actives 0.12% (n = 320,000). AID 2300;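 active = percent inhibition above the cutoff of mean plus 3 SD of all tested compounds, set per screening campaign, cut at about 20% in these data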;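 note: 0% = DMSO wells and 100% = biotin wells as full block of FRET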
#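 Material – GST-tagged NR2E3 plus biotinylated RetCOR corepressor · Quantity – NR2E3 fusion 1.35 nM · Times – 5 h incubation at 4 °C · Medium – pH 7.5 Tris-based buffer · Technique – TR-FRET, Eu(K)-anti-GST donor, streptavidin-D2 acceptor, ex 340, em 617/671 nm · Benchmarks – high control biotin, low control 0.6% DMSO · Format – 1536-well plates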
# SMARCA2 activ: increases SMARCA2 function in MMTV reporter cells; MG213 cells, MMTV-luciferase reporter, dexamethasone, overnight; actives 1% (n = 370,000); activation, % at 9.1 µM; in the data active = activation above about 7.8%;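 note: 0% = vehicle wells and 100% = reference activator wells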
# NR2F2 inh: inhibitors of human COUP-TFII (NR2F2); HEK293T NGFI-A luciferase reporter, luminescence; P24468; inhibition, % at 8.6 µM; AID 686940; actives 0.7% (n = 370,000);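 active = inhibition above a per-plate cutoff, mean inhibition of test wells between control levels plus 3 SD, cut at about 38% in these data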;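 note: cells cotransfected with COUP-TFII expression vector driving the NGFI-A reporter; 0% = median of COUP-TF2 test wells and 100% = reporter-only cells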
# Target sequence (P24468 whole entry, looked up): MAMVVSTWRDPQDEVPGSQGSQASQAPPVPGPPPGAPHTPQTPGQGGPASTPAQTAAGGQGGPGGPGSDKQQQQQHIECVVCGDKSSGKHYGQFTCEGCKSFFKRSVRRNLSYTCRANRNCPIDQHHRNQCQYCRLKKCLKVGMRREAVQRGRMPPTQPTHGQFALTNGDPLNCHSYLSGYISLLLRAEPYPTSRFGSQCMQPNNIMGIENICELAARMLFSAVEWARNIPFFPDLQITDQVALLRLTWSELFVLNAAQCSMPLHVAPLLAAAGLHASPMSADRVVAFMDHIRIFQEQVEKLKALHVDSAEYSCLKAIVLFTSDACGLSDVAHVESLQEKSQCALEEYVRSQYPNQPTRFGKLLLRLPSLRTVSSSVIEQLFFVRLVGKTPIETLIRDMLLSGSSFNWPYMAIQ
# GalR3 antagonist: human GalR3 antagonism | inhibition, % at 3 µM | O60755 | AID 651719 | actives 0.44% (n = 360,000) | HEK293 GalR3-CNG cAMP membrane potential fluorescence; galR3 body fused to GalR1 C-terminus;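 active = inhibition above the screen-wide average plus 3 SD, cut at about 13% in these data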;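 note: forskolin and galanin both at EC90 stimulate the cells; cAMP rise reported by CNG channel membrane potential dye signal; 0% = forskolin plus galanin with DMSO and 100% = forskolin alone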
# NR2E3 ag-2: human photoreceptor-specific nuclear receptor agonism | actives 0.35% (n = 360,000) | inhibition of corepressor binding, % at 3.98 µM | Q9Y5X4 | CHO-S Gal4-NCOR/VP16-NR2E3 two-hybrid, luciferase | AID 602229;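 active = inhibition above the mean of all tested compounds plus 3 SD, cut at about 70% in these data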;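 note: 0% = DMSO with NR2E3 transfected cells and 100% = cells lacking NR2E3 construct; higher means lower luciferase signal from less NR2E3 corepressor binding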
# * marks the source's active call; other numbers are inactive results; . = no result shown. This is a sample that favours compounds with a hit; in the whole collection about 2.2% have one here.
SMILES,NR2E3 ag-1,SMARCA2 activ,NR2F2 inh,GalR3 antagonist,NR2E3 ag-2
Oc1ccc(Nc2nc3ccccc3nc2Nc2ccc(O)cc2)cc1,2,.,.,.,95*
CCCOc1cccc(C(=O)Nc2ccc(Br)cc2F)c1,5,13*,-39,-11,3
CC#CC(=O)N[C@H]1CC[C@@]23CCCN2C(=O)CCC[C@H]3[C@H]1C,.,.,-5,.,.
Cc1cc(C)c2cc(CN(Cc3ccco3)C(=O)NCc3ccccc3)c(=O)[nH]c2c1,2,2,4,14*,4
CC(=O)Nc1cccc(NC(=O)c2cc3ccccc3o2)c1,2,3,-54,-2,-81
O=C(Nc1ccc(F)cc1)OCc1cn(Cc2cccc(F)c2F)nn1,.,-1,2,.,.
O=C(Nc1ccc(-c2nc3ccccc3o2)cc1)c1ccc2c(c1)OCO2,5,-3,9,-7,-35
Cn1nnnc1SCc1ccc(C(=O)Nc2nccs2)cc1,1,2,-29,-7,-32
O=C(Nc1nc(-c2ccc(S(=O)(=O)N3CCCC3)cc2)cs1)c1cccs1,-1,-4,55*,-1,-30
O=C(c1ccc(F)cc1F)N1CCC(Oc2cccnc2)CC1,.,2,1,.,.
COC(=O)C1=C(C)N(C)C(=NCc2ccccc2)NC1c1cccc(Cl)c1 (centres undefined),.,-5,-28,-8,.
COc1ccc(C)cc1NC(=O)CSc1nnc(-c2n[nH]c3c2CCC3)n1N,.,-8,12,.,.
CCc1ccc(C(=O)CN2C(=O)NC3(CCCCCC3)C2=O)cc1,.,7.9*,-38,-2,-72
CCCCN1CC(N2CCN(CCO)CC2)CS1(=O)=O (centres undefined),.,-2,10,-4,1
COc1cc(NC(=O)c2ccccc2Cl)c(OC)cc1NC(=O)CN1CCCCC1,-3,7.8*,4,-6,-21
COCC1CN(CCc2ccc(F)cc2)S(=O)(=O)c2c(OCCN3C(=O)[C@@H]4[C@H](C3=O)[C@@H]3C=C[C@H]4C3)cccc2O1 (some centres undefined),.,-2,11,-2,.
Cc1ccc2nc(SCC(=O)Nc3cc(C(F)(F)F)ccc3N3CCOCC3)[nH]c2c1,-3,-2,-29,-1,38
CCOc1cc(/C=N/NC(N)=O)cc(Br)c1OCC(=O)Nc1cccc2ccccc12,4,-2,-14,44*,-35
C=CCN1C(=O)[C@@H](CC(=O)NCc2ccc(OC)c(OC)c2)[C@]2(C(=O)OC)CCCCC=C12,.,-4,2,.,.
COc1ccc(C(=O)N2CCN(c3ccc([N+](=O)[O-])c(-n4nc(C)cc4C)c3)CC2)cc1,-5,12*,5,-2,5
CCOC(=O)c1csc(NC(=O)C2CCCN(S(=O)(=O)c3ccc(Br)s3)C2)n1 (centres undefined),.,-5,16,.,.
O=C(CSc1nnc(-c2ccccc2F)n1Cc1ccco1)Nc1ccccc1-c1ccccc1,.,-6,14,.,.
Cc1nn(-c2ccccc2)c(C)c1C(=O)NCCc1ccccc1,6,8.0*,-29,-7,-125
C[C@H]1[C@@H](OC(=O)Nc2ccccc2Cl)CC[C@@]23CCCN2C(=O)CCC[C@@H]13,.,.,4,.,.
COc1ccc2nc(/C(C#N)=C\c3ccc(Oc4ccc([N+](=O)[O-])cn4)cc3)[nH]c2c1,-3,12*,2,5,-93
SMILES,NR2E3 ag-1,SMARCA2 activ,NR2F2 inh,GalR3 antagonist,NR2E3 ag-2
CCC(=O)c1ccc(OCC(=O)OCC(=O)Nc2cccc(S(=O)(=O)N3CCOCC3)c2)cc1,.,7.8*,9,-7,-9
CCc1ccc(N2CSC3=C(C#N)C(c4cccs4)CC(=O)N3C2)cc1 (centres undefined),10,.,.,.,-16
COc1ccc(C=NNC(=S)NN=Cc2ccc(OC)c(OC)c2)cc1OC,.,-1,-23,16*,-3
CCOC(=O)c1c(N2C(=O)Nc3cc(Cl)c(Cl)cc3N2O)sc2c1CCCCC2,0,.,.,.,92*
O=c1c2ccccc2nnn1CSc1nc2ccccc2[nH]1,2,14*,-27,-11,-55
COCCCNc1nc2c(c(=O)[nH]c(=O)n2C)n1CCCc1ccccc1,0,7.9*,-12,-4,-21
Nc1nc(N)nc(-c2cc(F)ccc2O)n1,2,7.9*,13,-10,16
CC1CCN(S(=O)(=O)c2ccc(C(=O)Nc3ccccc3-c3nc4ccccc4[nH]3)cc2)CC1,-2,9.7*,8,-13,6
CCC1C/C(=C\c2cccnc2)C(=O)/C(=C/c2cccnc2)C1 (centres undefined),.,-12,91*,-5,-30
Cc1cc(C(=O)COC(=O)c2cc(O)c3ccccc3c2O)c(C)n1CC1CCCO1 (centres undefined),.,.,.,.,21
CC(C)Cc1cc(C(=O)Nc2cccnc2)no1,0,7.9*,-44,.,-45
COc1ccc(-c2cc(=O)c3c(O)cc(O)cc3o2)cc1,-1,7.9*,-46,-5,-71
CCOc1ccc(Cn2ccnc2)cc1[N+](=O)[O-],-1,13*,-3,-1,-13
Cc1cc(NC(=O)C(C)C)ncc1NC(=O)c1ccco1,1,-3,-16,-6,-15
O=C1/C(=C\c2ccco2)CCC/C1=C\c1ccco1,2,16*,-32,4,-24
O=C(NNc1ccc([N+](=O)[O-])cc1)Nc1ccccc1,1,1,-9,-4,-4
O=C(c1cc(C2CC2)on1)N(C1CCCCC1)C1CCOCC1,.,-2,17,.,.
COCCn1c(CCC(=O)O)ccc1-c1cccs1,1,1,-8,-4,-5
CCOc1ccc(CCNC(=O)C2CCCCC2)cc1OCC,.,.,18,.,.
COc1ccc(NC(=O)c2cc3c(C)nn(-c4ccccc4)c3s2)cc1,.,-6,-2,.,.
O=S(=O)(c1ccc(Cl)cc1)N1CCC(O)(CN2CCN(Cc3ccccc3)CC2)CC1,4,-2,21,0,10
O=[N+]([O-])c1cccc(/C=C/c2ccncc2)c1,0,-1,-20,-6,-16
Cc1ccc2nc(/C(C#N)=C\c3ccc(N4CCOCC4)o3)[nH]c2c1,0,0,13,1,-13
Cc1cccc(-c2cccc3c4c([nH]c23)[C@@H]2C[C@H](N(C)C(=O)c3cccc(Cl)c3)[C@H]([C@H](C)O)CN2CC4)c1,.,-5,-15,.,.
